ChEMBL document CHEMBL3763088, “Design, synthesis, and biological evaluation of water-soluble amino acid prodrug conjugates derived from combretastatin, dihydronaphthalene, and benzosuberene-based parent vascular disrupting agents” (Bioorg Med Chem, 2016)

Columns and labels:
[1] = Retention time of the compound by HPLC analysis; type: physicochemical
In short: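 Reversed-phase C18 HPLC (4.6 × 150 mm, 5 μm) at 25 °C with diode-array detection at 190–400 nm. Acetonitrile against water or 0.1% TFA/water. Gradient 10% to 100% acetonitrile over 40 min, or in method C 10% acetonitrile for 5 min then to 100% over 5–25 min, at 1.0 mL/min.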

[2] = Cytotoxicity against human SKOV3 cells assessed as growth inhibition after 48 hrs by SRB assay; type: functional, SK-OV-3
In short: (§1)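 Cells kept at 37 °C, 5% CO2, up to passage 15. Plated at 7500 cells/well in DMEM with 5% FBS and 1% gentamycin, grown 24 h, then given 10-fold serial dilutions for 48 h. Fixed with 10% TCA (final), SRB-stained, read at 540 nm, normalized at 630 nm. GI50 is the concentration halving net protein staining versus controls, taken from optical density data.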

Leucine aminopeptidase [3] = biological target: T1, Leucine aminopeptidase (Sus scrofa, UniProt Q29571); test: Prodrug conversion assessed as porcine leucine aminopeptidase-mediated compound cleavage by HPLC analysis; type: ADME; conditions: pig
T1 sequence (Q29571 whole entry): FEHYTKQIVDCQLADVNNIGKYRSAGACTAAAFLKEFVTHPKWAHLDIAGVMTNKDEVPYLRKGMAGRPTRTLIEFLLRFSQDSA
In short: (§2)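 Porcine kidney microsomal LAP; units defined with 24 mM L-leucine p-nitroanilide in 50 mM sodium phosphate pH 7.2 at 37 °C. Enzyme preincubated in the same buffer at 37 °C, then substrate added. Aliquots were quenched with acetonitrile on ice, centrifuged and run on C18 HPLC (acetonitrile/water, 0.05% TFA, 1.0 mL/min, 22 °C, diode-array UV). Cleavage % from the parent/prodrug peak-area ratio; amounts from calibration curves.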

Leucine aminopeptidase [4] = biological target: T1, Leucine aminopeptidase; test: Prodrug conversion assessed as porcine leucine aminopeptidase-mediated compound cleavage after 24 hrs using 3.6 units of enzyme by HPLC analysis; type: ADME; conditions: pig; in short: as §2
MDA-MB-231 [5] = test: Induction of tumor-specific vascular damage in luciferase expressing human MDA-MB-231 cells xenografted in SCID mouse assessed as reduction in light emission at 15 mg/kg at 24 hrs post dose by bioluminescence imaging assay (reference value: 24%); type: functional; conditions: MDA-MB-231, 24 h
MDA-MB-231 [6] = test: Induction of tumor-specific vascular damage in luciferase expressing human MDA-MB-231 cells xenografted in SCID mouse assessed as reduction in light emission at 10 mg/kg at 24 hrs post dose by bioluminescence imaging assay (reference value: 24%); type: functional; conditions: MDA-MB-231, 24 h
NCI-H460 = test: Cytotoxicity against human NCI-H460 cells assessed as growth inhibition after 48 hrs by SRB assay; type: functional; in short: as §1
Leucine aminopeptidase [7] = biological target: T1, Leucine aminopeptidase; test: Activity at porcine leucine aminopeptidase by HPLC analysis; type: ADME; conditions: pig; in short: as §2
MDA-MB-231 [8] = test: Induction of tumor-specific vascular damage in luciferase expressing human MDA-MB-231 cells xenografted in SCID mouse assessed as reduction in light emission at 15 mg/kg at 4 hrs post dose by bioluminescence imaging assay (reference value: 22%); type: functional; conditions: MDA-MB-231, 4 h
MDA-MB-231 [9] = test: Induction of tumor-specific vascular damage in luciferase expressing human MDA-MB-231 cells xenografted in SCID mouse assessed as reduction in light emission at 10 mg/kg at 4 hrs post dose by bioluminescence imaging assay (reference value: 22%); type: functional; conditions: MDA-MB-231, 4 h
[10] = Cytotoxicity against human DU145 cells assessed as growth inhibition after 48 hrs by SRB assay; type: functional, DU-145; in short: as §1
Tubulin = Tubulin (Bos taurus, UniProt Q6B856+Q862L2+Q862F3); test: Inhibition of bovine brain tubulin polymerization preincubated for 15 mins by spectrophotometric analysis
In short: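 Purified bovine brain tubulin, 1.0 mg/mL (10 μM), in 0.8 M monosodium glutamate pH 6.6 with 4% DMSO and varied compound. Temperature jumped from 0 to 30 °C; turbidity at 350 nm followed for 20 min.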

MDA-MB-231 [11] = test: Induction of tumor-specific vascular damage in luciferase expressing human MDA-MB-231 cells xenografted in SCID mouse assessed as reduction in light emission at 80 mg/kg at 4 hrs post dose by bioluminescence imaging assay (reference value: 22%); type: functional; conditions: MDA-MB-231, 4 h
MDA-MB-231 [12] = test: Induction of tumor-specific vascular damage in luciferase expressing human MDA-MB-231 cells xenografted in SCID mouse assessed as reduction in light emission at 80 mg/kg at 2 hrs post dose by bioluminescence imaging assay relative to control; type: functional; conditions: MDA-MB-231, 2 h
MDA-MB-231 [13] = test: Induction of tumor-specific vascular damage in luciferase expressing human MDA-MB-231 cells xenografted in SCID mouse assessed as reduction in light emission at 80 mg/kg at 24 hrs post dose by bioluminescence imaging assay (reference value: 24%); type: functional; conditions: MDA-MB-231, 24 h
Tubulin (Bos taurus) = Tubulin (Bos taurus) (UniProt Q6B856+Q862L2+Q862F3); test: Displacement of [3H]colchicine from bovine brain tubulin at 5 uM after 10 mins by scintillation counting analysis
In short: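 1.0 μM tubulin with 5.0 μM [3H]colchicine and inhibitor at 1.0 or 5.0 μM. Buffer: 5% DMSO, 1.0 M monosodium glutamate pH 6.6, 0.5 mg/mL BSA, 0.1 M glucose-1-phosphate, 1.0 mM MgCl2, 1.0 mM GTP. Incubated 10 min at 37 °C, stopped with ice-cold water, collected on DEAE-cellulose filters and scintillation counted. Corrected for filter binding without tubulin; % inhibition against no-inhibitor controls.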

Row | SMILES | GI50 [2] | Drug metabolism (Leucine aminopeptidase [3]) | GI50 (NCI-H460) | GI50 [10] | GI50 (NCI-H460; Homo sapiens, NCI-H460, 48 h) | GI50 ([10]; Homo sapiens, DU-145, 48 h) | GI50 ([2]; Homo sapiens, SK-OV-3, 48 h) | also measured
1 | COc1ccc2c(c1N)CCC=C2c1cc(OC)c(OC)c(OC)c1 |  |  |  |  |  |  |  | Retention_time [1]: 12.1 min
2 | COc1ccc2c(c1NC(=O)[C@@H](N)CO)CCCC=C2c1cc(OC)c(OC)c(OC)c1.Cl | 47 µM | < 10% |  |  |  |  |  | Drug metabolism (Leucine aminopeptidase [4]): < 10%
3 | COc1ccc2c(c1NC(=O)CN)CCC=C2c1cc(OC)c(OC)c(OC)c1.Cl | 0.0485 µM | 100% | 0.042 µM | 0.0585 µM |  |  |  | inhibition in vivo at 15 mg/kg (MDA-MB-231 [5]): 90%; inhibition in vivo at 10 mg/kg (MDA-MB-231 [6]): 55%; Activity (Leucine aminopeptidase [7]): 15.5 µM/min; inhibition in vivo at 15 mg/kg (MDA-MB-231 [8]): 97%; inhibition in vivo at 10 mg/kg (MDA-MB-231 [9]): 70%
4 | COc1ccc(/C=C\c2cc(OC)c(OC)c(OC)c2)c(N)c1 | 0.0266 µM |  |  |  | 0.0401 µM | 0.0331 µM |  | IC50 (Tubulin): 1.1 µM; Retention_time [1]: 31.29 min
5 | COc1ccc2c(c1NC(=O)[C@@H](N)CO)CCC=C2c1cc(OC)c(OC)c(OC)c1.Cl | 11.6 µM | < 10% | 18.6 µM | 26 µM |  |  |  | Drug metabolism (Leucine aminopeptidase [4]): < 10%
6 | COc1ccc(/C=C\c2cc(OC)c(OC)c(OC)c2)c(N)c1N.Cl | 0.0228 µM |  | 0.124 µM | 0.205 µM |  |  |  | inhibition in vivo at 80 mg/kg (MDA-MB-231 [11]): 94%; IC50 (Tubulin): 2.3 µM; inhibition in vivo at 80 mg/kg (MDA-MB-231 [12]): 95%; inhibition in vivo at 80 mg/kg (MDA-MB-231 [13]): 79%
7 | COc1ccc2c(c1NC(=O)[C@@H](N)CO)CCC=C2c1cc(OC)c(OC)c(OC)c1 |  |  |  |  | 31.1 µM | 40.6 µM | 13.7 µM | 
8 | COc1ccc2c(c1N)CCCC=C2c1cc(OC)c(OC)c(OC)c1 |  |  |  |  | 0.00185 µM | 0.00226 µM | 0.000137 µM | IC50 (Tubulin): 1.3 µM; inhibition (Tubulin (Bos taurus)): 82%
9 | COc1ccc2c(c1NC(=O)[C@@H](N)CO)CCCC=C2c1cc(OC)c(OC)c(OC)c1 |  |  |  |  | 45.9 µM | > 81.3 µM | 44.9 µM | 
10 | COc1ccc(/C=C\c2cc(OC)c(OC)c(OC)c2)c(NC(=O)[C@@H](N)CO)c1NC(=O)[C@@H](N)CO | 25.9 µM | metabolite_notdetected | 24.4 µM | 33.6 µM |  |  |  | 
11 | COc1ccc(/C=C\c2cc(OC)c(OC)c(OC)c2)c(NC(=O)[C@@H](N)CO)c1 |  |  |  |  | 0.0333 µM | 0.0347 µM | 0.0395 µM | 
12 | COc1ccc2c(c1NC(=O)CN)CCCC=C2c1cc(OC)c(OC)c(OC)c1 |  |  |  |  | 0.566 µM | 0.507 µM | 0.195 µM | 
13 | COc1ccc(/C=C\c2cc(OC)c(OC)c(OC)c2)c(N)c1.Cl | 0.00735 µM |  | 0.0263 µM | 0.0285 µM |  |  |  | IC50 (Tubulin): 2.5 µM
14 | COc1ccc(/C=C\c2cc(OC)c(OC)c(OC)c2)c(NC(=O)CN)c1.Cl | 0.0485 µM | 100% | 0.0292 µM | 0.0447 µM |  |  |  | Activity (Leucine aminopeptidase [7]): 180 µM/min
